According to PMC8802302 (Journal of Medicinal Chemistry, 2021):

Experiments:
[1] = tested on: 403 wild-type (WT) human kinases; assay: DiscoverX scanMAX kinome-wide selectivity screen; assay type: binding; details: 403 WT human kinases; for no. kinases with PoC < 10: DiscoverX scanMAX, 1 μM; for S10 (1 μM): Percentage of screened kinases with PoC values < 10 at 1 μM
PAMPA permeability = assay type: in vitro ADME; details: PBS pH 7.4, 5 h incubation
Procedure, shortened: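 DMSO stocks of test compound were diluted in PBS pH 7.4 and added to the donor side of a precoated PAMPA plate, with PBS pH 7.4 as acceptor, for 5 h. Both compartments were quantified by chemiluminescent nitrogen detection against a calibration curve, with background nitrogen corrected. Effective permeability was calculated from donor and acceptor concentrations, using measured rather than assumed solubility.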

LRRK2 = LRRK2 (Homo sapiens, UniProt Q5S007); assay: NanoBRET assay follow-up; assay type: cell-based; details: singlicate (n = 1) dose–response
Sequence of LRRK2 (Q5S007 whole entry): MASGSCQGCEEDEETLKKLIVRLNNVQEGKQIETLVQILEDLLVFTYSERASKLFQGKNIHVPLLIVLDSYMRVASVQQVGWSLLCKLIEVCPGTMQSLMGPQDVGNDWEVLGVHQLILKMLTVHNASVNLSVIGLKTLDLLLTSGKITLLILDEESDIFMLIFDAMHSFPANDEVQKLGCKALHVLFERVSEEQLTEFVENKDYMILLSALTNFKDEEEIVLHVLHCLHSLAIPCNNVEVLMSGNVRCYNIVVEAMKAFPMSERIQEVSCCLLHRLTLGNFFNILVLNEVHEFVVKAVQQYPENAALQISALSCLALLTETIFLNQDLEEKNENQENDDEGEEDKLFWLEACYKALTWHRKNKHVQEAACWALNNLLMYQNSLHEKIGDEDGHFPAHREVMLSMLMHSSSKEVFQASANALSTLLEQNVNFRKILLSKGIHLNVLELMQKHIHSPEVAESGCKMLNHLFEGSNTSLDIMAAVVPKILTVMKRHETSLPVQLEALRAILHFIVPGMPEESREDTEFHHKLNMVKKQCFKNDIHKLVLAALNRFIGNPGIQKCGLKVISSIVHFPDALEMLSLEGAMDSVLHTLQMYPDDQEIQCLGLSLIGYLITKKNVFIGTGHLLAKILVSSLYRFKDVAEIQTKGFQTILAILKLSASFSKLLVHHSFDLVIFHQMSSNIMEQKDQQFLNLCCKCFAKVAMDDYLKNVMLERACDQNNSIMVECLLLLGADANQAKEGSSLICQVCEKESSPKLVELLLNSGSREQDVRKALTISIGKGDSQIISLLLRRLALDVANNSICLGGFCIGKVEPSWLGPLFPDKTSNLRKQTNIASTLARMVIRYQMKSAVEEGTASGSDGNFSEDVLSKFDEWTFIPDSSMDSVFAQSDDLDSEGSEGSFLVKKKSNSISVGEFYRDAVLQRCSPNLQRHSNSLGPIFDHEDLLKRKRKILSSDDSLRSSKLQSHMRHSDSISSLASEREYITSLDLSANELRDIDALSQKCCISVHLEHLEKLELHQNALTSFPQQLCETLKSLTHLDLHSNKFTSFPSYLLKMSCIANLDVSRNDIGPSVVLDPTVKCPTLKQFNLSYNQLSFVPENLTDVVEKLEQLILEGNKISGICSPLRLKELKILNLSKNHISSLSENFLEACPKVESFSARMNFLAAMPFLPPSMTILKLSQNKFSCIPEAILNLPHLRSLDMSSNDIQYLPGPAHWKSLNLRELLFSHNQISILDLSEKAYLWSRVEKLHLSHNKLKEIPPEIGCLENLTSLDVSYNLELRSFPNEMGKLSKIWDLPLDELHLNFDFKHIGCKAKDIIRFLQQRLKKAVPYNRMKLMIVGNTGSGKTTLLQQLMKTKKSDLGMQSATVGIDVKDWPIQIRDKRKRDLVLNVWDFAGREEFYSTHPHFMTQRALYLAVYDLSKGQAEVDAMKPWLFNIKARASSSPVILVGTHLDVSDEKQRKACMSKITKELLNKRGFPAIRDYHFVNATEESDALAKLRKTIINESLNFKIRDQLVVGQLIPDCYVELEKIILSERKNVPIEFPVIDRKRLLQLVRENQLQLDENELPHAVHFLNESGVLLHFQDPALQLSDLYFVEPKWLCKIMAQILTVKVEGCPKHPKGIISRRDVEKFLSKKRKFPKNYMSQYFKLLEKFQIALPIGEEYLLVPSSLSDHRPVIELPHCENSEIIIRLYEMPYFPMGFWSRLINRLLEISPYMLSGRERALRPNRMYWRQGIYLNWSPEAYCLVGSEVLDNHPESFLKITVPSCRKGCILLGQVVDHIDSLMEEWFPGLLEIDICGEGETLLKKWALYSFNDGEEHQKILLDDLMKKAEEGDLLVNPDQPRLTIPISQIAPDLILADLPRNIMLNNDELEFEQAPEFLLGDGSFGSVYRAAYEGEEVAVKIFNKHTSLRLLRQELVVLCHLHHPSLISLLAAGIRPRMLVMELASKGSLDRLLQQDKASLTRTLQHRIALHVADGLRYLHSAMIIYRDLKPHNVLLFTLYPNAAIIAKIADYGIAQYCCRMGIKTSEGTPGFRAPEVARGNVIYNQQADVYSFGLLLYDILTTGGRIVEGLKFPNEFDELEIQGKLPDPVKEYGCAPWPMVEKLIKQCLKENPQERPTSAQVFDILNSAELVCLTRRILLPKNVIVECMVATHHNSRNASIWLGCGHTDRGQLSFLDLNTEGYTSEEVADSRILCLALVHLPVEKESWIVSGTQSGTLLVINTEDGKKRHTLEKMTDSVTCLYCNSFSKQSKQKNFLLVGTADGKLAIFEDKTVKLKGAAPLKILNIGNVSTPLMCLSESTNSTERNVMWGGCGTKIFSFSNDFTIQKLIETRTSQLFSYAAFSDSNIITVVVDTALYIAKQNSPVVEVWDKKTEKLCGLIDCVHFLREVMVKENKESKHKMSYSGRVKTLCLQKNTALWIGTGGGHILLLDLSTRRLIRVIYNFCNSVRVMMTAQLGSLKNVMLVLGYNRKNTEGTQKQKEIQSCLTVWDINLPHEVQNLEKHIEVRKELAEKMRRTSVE

16-member kinase panel = assay: Eurofins custom enzymatic kinase panel, count of kinases inhibited; assay type: biochemical; details: 16-member Eurofins panel, 1 μM
Procedure, shortened: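 Radiometric kinase assays were run with ATP at Km. Each test compound was tested at a single concentration of 1 μM, in duplicate, against each panel kinase, with results as percent of control. The count is the number of kinases at ≤ 10 PoC, i.e. inhibited ≥ 90%.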

NUAK1 [2] = target: T1, NUAK1 (Homo sapiens, UniProt O60285); assay: NanoBRET assay follow-up; assay type: cell-based
T1 sequence (O60285 1-661): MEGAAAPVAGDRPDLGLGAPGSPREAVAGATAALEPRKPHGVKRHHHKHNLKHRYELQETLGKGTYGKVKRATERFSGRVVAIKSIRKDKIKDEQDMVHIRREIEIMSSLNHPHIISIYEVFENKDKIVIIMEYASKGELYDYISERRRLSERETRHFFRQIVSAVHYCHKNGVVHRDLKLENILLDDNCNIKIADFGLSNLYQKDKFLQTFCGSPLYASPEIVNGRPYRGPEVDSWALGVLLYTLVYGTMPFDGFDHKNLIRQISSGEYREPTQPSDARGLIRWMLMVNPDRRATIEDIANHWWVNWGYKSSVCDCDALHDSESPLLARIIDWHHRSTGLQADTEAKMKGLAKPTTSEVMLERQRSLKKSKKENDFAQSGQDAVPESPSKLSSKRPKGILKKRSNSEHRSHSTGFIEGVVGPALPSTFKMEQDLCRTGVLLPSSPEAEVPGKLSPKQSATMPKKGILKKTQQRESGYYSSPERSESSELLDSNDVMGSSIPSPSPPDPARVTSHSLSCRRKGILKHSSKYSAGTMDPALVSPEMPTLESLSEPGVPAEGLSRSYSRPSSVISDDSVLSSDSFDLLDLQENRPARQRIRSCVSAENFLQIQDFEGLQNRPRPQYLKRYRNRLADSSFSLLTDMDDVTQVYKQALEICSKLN

MARK3 (NLuc-MARK3) = MARK3 (NLuc-MARK3) (Homo sapiens, UniProt P27448); assay: NanoBRET cellular target engagement assay; assay type: cell-based
Sequence of MARK3 (NLuc-MARK3) (P27448 whole entry): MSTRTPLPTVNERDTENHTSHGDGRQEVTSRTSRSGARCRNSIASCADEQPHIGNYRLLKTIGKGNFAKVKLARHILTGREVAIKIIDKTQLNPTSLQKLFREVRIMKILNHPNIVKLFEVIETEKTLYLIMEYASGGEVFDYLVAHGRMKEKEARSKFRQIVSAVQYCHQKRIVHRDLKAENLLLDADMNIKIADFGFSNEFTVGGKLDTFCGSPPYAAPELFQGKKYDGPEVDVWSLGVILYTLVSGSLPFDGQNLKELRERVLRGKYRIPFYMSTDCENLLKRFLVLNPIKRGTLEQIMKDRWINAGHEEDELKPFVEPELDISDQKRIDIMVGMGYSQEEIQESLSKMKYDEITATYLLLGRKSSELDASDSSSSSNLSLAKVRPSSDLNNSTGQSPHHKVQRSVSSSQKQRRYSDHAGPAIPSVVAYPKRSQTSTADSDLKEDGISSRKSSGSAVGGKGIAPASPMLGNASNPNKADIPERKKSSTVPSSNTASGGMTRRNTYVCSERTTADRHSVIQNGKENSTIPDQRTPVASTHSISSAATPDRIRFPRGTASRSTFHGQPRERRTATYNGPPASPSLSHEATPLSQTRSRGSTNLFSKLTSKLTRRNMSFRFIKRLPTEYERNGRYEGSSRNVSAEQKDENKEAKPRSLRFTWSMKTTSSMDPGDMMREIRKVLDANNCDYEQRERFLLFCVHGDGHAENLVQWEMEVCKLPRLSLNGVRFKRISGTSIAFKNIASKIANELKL

MARK4 (NLuc-MARK4) = target: T2, MARK4 (NLuc-MARK4) (Homo sapiens, UniProt Q96L34); assay: NanoBRET cellular target engagement assay; assay type: cell-based; details: HEK293, 0.5 μM tracer K-5; n = 1 where no error, SEM n = 2
T2 sequence (Q96L34 1-752): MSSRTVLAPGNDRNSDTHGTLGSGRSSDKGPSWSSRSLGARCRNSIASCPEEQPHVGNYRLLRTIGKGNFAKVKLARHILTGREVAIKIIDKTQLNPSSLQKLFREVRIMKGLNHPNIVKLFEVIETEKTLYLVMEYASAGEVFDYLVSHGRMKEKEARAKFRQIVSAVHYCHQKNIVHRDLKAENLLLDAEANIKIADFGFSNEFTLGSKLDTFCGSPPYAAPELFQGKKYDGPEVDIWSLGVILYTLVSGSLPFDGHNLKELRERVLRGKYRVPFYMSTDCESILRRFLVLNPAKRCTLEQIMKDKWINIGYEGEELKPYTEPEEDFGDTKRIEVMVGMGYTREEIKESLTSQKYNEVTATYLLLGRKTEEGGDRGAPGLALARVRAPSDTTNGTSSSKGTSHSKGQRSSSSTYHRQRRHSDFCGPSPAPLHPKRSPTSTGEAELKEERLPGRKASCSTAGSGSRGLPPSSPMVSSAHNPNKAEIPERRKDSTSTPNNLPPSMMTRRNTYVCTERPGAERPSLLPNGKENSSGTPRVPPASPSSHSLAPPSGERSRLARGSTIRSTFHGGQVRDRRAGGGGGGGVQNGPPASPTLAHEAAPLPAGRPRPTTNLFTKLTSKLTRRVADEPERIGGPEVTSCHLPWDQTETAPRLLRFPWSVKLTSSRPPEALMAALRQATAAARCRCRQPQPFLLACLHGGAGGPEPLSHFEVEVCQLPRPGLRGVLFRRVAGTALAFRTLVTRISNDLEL

TBK1 (NLuc-TBK1) = target: T3, TBK1 (NLuc-TBK1) (Homo sapiens, UniProt Q9UHD2); assay: NanoBRET cellular target engagement assay; assay type: cell-based; details: HEK293, 0.5 μM tracer K-5; n = 1 where no error, SEM n = 3
T3 sequence (Q9UHD2 1-729): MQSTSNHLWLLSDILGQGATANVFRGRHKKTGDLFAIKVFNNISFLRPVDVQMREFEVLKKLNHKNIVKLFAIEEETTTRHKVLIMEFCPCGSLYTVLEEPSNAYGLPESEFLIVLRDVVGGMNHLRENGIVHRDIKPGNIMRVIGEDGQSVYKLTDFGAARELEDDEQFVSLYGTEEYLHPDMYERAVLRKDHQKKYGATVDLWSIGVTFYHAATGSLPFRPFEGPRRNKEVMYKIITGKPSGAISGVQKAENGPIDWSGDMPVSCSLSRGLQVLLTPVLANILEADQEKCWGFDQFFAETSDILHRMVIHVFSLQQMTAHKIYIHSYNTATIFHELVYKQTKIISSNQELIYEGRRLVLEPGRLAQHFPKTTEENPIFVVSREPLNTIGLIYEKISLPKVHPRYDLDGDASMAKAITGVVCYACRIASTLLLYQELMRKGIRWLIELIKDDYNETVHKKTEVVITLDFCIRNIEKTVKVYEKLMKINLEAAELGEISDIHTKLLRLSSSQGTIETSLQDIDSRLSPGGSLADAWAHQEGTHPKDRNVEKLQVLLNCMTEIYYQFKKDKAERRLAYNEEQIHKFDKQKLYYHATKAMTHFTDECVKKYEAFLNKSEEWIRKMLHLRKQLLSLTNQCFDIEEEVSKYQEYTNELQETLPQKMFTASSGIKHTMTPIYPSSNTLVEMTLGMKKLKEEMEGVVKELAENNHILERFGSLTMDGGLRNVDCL
Procedure, shortened: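 HEK293 cells were grown in DMEM with 10% FBS at 37 °C under 5% CO2, passaged every 72 h with trypsin and kept below confluency. Cells expressed NanoLuc fusions (DRAK1-NLuc or NLuc-TBK1). Dose–response was run per the manufacturer's protocol, with 0.5 μM tracer K-9 for DRAK1 and 0.5 μM tracer K-5 for TBK1. SEM was reported where assays were repeated.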

DRAK1 (DRAK1-NLuc) = target: T4, DRAK1 (DRAK1-NLuc) (Homo sapiens, UniProt Q9UEE5); assay: NanoBRET cellular target engagement assay; assay type: cell-based; details: HEK293, 0.5 μM tracer K-9; n = 1 where no error, SEM n = 3
T4 sequence (Q9UEE5 1-414): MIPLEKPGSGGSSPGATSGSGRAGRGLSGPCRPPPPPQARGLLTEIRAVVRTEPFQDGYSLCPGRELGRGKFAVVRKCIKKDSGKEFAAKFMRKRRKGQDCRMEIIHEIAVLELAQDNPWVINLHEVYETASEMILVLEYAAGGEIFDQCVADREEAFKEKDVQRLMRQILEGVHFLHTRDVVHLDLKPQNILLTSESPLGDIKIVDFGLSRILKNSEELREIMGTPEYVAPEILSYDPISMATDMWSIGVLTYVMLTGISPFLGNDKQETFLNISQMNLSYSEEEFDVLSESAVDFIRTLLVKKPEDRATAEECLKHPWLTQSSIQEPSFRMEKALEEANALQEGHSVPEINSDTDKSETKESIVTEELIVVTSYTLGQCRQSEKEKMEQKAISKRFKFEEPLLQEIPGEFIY

TBK1 = target: T5, TBK1 (Homo sapiens, UniProt Q9UHD2); assay: Eurofins kinase enzymatic radiometric assay; assay type: biochemical; details: enzymatic IC50 values
T5 sequence (Q9UHD2 1-729): T3 sequence (Q9UHD2 1-729)
Procedure, shortened: (§1)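 Both kinases of each pair (NUAK1/NUAK2; TBK1/IKKε) were tested in radiometric assays with ATP at Km. Test compounds were run as 9-point dose–response curves in duplicate. IC50 values for the two kinases were then compared as a fold difference.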

TYK2 = TYK2 (Homo sapiens, UniProt P29597); assay: NanoBRET assay follow-up; assay type: cell-based; details: singlicate (n = 1) dose–response
Sequence of TYK2 (P29597 whole entry): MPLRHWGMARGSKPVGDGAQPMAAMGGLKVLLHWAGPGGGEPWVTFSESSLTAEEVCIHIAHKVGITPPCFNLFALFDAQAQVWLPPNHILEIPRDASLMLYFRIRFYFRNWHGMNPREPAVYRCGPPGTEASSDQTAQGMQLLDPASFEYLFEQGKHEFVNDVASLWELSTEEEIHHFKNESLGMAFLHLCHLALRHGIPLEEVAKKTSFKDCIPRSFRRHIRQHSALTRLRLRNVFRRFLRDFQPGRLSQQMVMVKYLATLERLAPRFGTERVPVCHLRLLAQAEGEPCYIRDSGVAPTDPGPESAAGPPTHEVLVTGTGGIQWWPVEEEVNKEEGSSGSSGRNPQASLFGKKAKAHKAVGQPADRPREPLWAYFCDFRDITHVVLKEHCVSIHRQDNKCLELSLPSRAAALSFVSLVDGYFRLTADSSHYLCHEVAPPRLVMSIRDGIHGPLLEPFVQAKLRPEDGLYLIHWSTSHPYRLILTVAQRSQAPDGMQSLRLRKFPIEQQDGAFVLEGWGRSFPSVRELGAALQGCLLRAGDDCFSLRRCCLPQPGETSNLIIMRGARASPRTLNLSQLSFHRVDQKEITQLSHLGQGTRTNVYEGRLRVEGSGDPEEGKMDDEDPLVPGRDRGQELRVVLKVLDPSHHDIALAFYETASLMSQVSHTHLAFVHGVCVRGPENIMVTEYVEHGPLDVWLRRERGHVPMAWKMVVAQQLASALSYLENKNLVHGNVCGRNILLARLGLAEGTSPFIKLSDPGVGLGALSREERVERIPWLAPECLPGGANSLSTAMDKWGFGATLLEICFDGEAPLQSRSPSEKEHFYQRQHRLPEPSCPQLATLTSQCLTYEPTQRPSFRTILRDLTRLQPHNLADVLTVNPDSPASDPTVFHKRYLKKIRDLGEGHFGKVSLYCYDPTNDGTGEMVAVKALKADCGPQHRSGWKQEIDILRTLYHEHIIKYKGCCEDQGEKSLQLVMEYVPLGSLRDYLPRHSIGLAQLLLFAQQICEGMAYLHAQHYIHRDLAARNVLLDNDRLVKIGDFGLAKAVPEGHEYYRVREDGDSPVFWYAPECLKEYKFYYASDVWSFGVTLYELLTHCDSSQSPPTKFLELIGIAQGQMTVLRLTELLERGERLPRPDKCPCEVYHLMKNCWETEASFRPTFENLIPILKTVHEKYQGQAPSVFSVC

NUAK1 [3] = target: T1, NUAK1; assay: Eurofins kinase enzymatic radiometric assay; assay type: biochemical; details: enzymatic IC50 values
Procedure, shortened: as §1

MYLK2 = MYLK2 (Homo sapiens, UniProt Q9H1R3); assay: NanoBRET assay follow-up; assay type: cell-based
Sequence of MYLK2 (Q9H1R3 whole entry): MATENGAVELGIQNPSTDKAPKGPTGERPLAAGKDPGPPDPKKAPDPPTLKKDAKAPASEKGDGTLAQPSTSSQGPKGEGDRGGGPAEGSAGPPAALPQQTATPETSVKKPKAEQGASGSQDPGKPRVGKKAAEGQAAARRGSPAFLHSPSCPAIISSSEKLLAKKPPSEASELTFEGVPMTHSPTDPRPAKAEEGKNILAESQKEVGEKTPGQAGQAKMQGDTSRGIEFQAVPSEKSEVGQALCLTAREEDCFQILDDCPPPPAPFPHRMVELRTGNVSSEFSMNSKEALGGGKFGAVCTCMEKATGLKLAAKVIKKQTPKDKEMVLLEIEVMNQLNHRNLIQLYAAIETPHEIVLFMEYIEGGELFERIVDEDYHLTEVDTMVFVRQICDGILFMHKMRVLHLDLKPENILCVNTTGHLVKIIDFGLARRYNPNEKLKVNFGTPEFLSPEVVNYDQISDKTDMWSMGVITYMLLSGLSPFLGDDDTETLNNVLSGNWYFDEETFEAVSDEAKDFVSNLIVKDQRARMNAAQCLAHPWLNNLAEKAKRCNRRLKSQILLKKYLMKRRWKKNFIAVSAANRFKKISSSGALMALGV

| Structure (SMILES) | Pe (permeability coefficient, PAMPA) (PAMPA permeability) | no. kinases ≤ 10 PoC in enzyme panel (16-member kinase panel) | no. kinases with PoC < 10 [1] | S10 (1 μM) [1] | other results |
| --- | --- | --- | --- | --- | --- |
| O=C(NCCCNc1nc(Nc2cccc(NC(=O)N3CCCC3)c2)ncc1I)c1cccs1 [BX-795, reference compound] | – | 16 | – | – | IC50 (NUAK1 [2]): 0.187 µM; fold loss in potency, enzymatic to NanoBRET, NUAK1 (NUAK1 [2]; published enzymatic IC50 vs NanoBRET IC50): ~34 fold; IC50 (MARK3 (NLuc-MARK3)): 0.515 µM |
| O=C(NCCCNc1nc(Nc2cccc(NC(=O)N3CCCC3)c2)ncc1Br)C1CCC1 [Compound 18, N-(3-((5-Bromo-4-((3-(cyclobutanecarboxamido)propyl)amino)pyrimidin-2-yl)amino)phenyl)pyrrolidine-1-carboxamide] | – | 16 | 90 | 0.223 | MARK4 NanoBRET IC50 (MARK4 (NLuc-MARK4)): submicromolar; MARK3 NanoBRET IC50 (MARK3 (NLuc-MARK3); HEK293, 0.5 μM tracer K-9, n = 1 where no error, SEM n = 2): submicromolar; TBK1 NanoBRET IC50 (TBK1 (NLuc-TBK1)): submicromolar; DRAK1 NanoBRET IC50 (DRAK1 (DRAK1-NLuc)): submicromolar |
| NS(=O)(=O)c1ccc(CNc2ccnc(Nc3cccc(NC(=O)N4CCCC4)c3)n2)cc1 [Compound 16, N-(3-((4-((4-Sulfamoylbenzyl)amino)pyrimidin-2-yl)amino)phenyl)pyrrolidine-1-carboxamide] | below the limit of quantitation | 0 | 1 | – | TYK2 NanoBRET IC50 (TYK2): did not have any activity |
| NS(=O)(=O)c1ccc(CNc2nc(Nc3cccc(NC(=O)N4CCCC4)c3)ncc2Br)cc1 [Compound 13, N-(3-((5-Bromo-4-((4-sulfamoylbenzyl)amino)pyrimidin-2-yl)amino)phenyl)pyrrolidine-1-carboxamide] | below the limit of quantitation | 4 | – | 0.03 | fold difference between NUAK1 and NUAK2 (NUAK1 [3]): ~3 fold |

The next lines start with results.

| Pe (permeability coefficient, PAMPA) (PAMPA permeability) | no. kinases ≤ 10 PoC in enzyme panel (16-member kinase panel) | Structure (SMILES) | no. kinases with PoC < 10 [1] | S10 (1 μM) [1] | other results |
| --- | --- | --- | --- | --- | --- |
| low permeability | 0 | Cc1nn(CC(F)(F)F)cc1Nc1ncc(C2CC2)c(NCCc2c[nH]cn2)n1 [Compound 3, N^4-(2-(1H-Imidazol-4-yl)ethyl)-5-cyclopropyl-N^2-(3-methyl-1-(2,2,2-trifluoroethyl)-1H-pyrazol-4-yl)pyrimidine-2,4-diamine] | 2 | 0.005 | LRRK2 NanoBRET IC50 (LRRK2): did not have any activity |
| below the limit of quantitation | 1 | Cc1nn(CC(F)(F)F)cc1Nc1ncc(C2CC2)c(NCc2ccc(S(N)(=O)=O)cc2)n1 [Compound 5, 4-(((5-Cyclopropyl-2-((3-methyl-1-(2,2,2-trifluoroethyl)-1H-pyrazol-4-yl)amino)pyrimidin-4-yl)amino)methyl)benzenesulfonamide] | 2 | 0.005 | fold difference in potency for TBK1 and IKKε (TBK1): 8 fold |
| low permeability | 0 | Cc1nn(CC(F)(F)F)cc1Nc1nccc(NCCc2cnc[nH]2)n1 [Compound 15, N^4-(2-(1H-Imidazol-5-yl)ethyl)-N^2-(3-methyl-1-(2,2,2-trifluoroethyl)-1H-pyrazol-4-yl)pyrimidine-2,4-diamine] | 0 | – | fold loss in potency, enzymatic versus NanoBRET, MYLK2 (MYLK2): < 10 fold; MYLK2 NanoBRET IC50 (MYLK2; singlicate (n = 1) dose–response): single digit micromolar activity |
| – | 0 | NS(=O)(=O)c1ccc(CNc2ccnc(Nc3cccc(CN4CCOCC4)c3)n2)cc1 [Compound 19, 4-(((2-((3-(Morpholinomethyl)phenyl)amino)pyrimidin-4-yl)amino)methyl)benzenesulfonamide] | 3 | 0.007 | TYK2 NanoBRET IC50 (TYK2): did not have any activity |
